Rpn11 inh = Rpn11 (human) deubiquitinase inhibition. human 26S proteasome, Ub4-pepOG fluorescence polarization; 20S core pre-blocked with epoxomicin. calls only at 20 µM. 0.59% of 360,000 active;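 active means inhibition at 20 µM, scaled to each plate's controls, above about 33%, limit read from the data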
TPT1 inhibitor = inhibitors of Candida albicans tRNA 2'-phosphotransferase TPT1; recombinant caTPT1, FP RNA substrate dephosphorylation; inhibition, % at 5 µM; 0.81% of 300,000 active;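 active means inhibition above the mean of all tested compounds plus 3 SD, set per screening campaign, cut at about 24% in these data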;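 further: plate controls were DMSO alone for no effect and ferristatin control at 100 nM for full effect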
HNF4A DNA FP = change in binding of human HNF4 alpha to DNA; HNF4a-FITC DNA binding, fluorescence polarization, 1 h; 0.3% of 360,000 active; activity change, % at 10 µM; in the data active means activity change above about 30%, passing the limit was not always enough
UBC9 SUMO inh = blocks human SUMOylation mediated by UBC9; HTRF SUMOylation assay, SAE1/SAE2 + UBC9, in vitro; 0.36% of 290,000 active; AID 2006; inhibition, % at 35 µM; P63279; in the data active means inhibition above about 50%, passing the limit was not always enough
Target sequence (P63279 whole entry, looked up): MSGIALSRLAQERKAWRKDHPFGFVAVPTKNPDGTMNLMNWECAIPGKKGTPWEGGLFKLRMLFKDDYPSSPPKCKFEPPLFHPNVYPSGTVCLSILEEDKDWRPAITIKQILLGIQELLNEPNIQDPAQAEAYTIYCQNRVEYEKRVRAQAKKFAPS
CSN inh = blocks human CSN-mediated cullin deneddylation | Purified CSN, SCF-Nedd8-OG deneddylation, fluorescence polarization | inhibition, % at 12.5 µM | 0.38% of 360,000 active;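 active means pattern-corrected inhibition above about 35%, with an unprinted fluorescence ratio check between 0.5 and 1.5, limit read from the data, passing the limit was not always enough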;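 further: 0% = enzyme with substrate and 100% = substrate without enzyme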
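Assay system: HEK293T-derived human Csn5 enzyme; quantity: 0.24 nM enzyme; medium: Tris/NaCl/DTT buffer, pH 7.5; also added: substrate SCFSkp2-Nedd8OG, 10 nM; doses: 12.5 µM compound; schedule: 90 min reaction at room temperature; signal: FP; read-out: % inhibition of substrate cleavage by Csn5; benchmarks: substrate-only high control, full reaction low control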
SENP1 FRET inh = blocks the human SENP1 SUMO protease catalytic domain; Q9P0U3; recombinant SENP1 catalytic domain, CyPet-SUMO1-YPet FRET cleavage; inhibition, % at 10 µM; 0.21% of 360,000 active; AID 624204;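 active means inhibition at least 30% at 10 µM, raw YFP signal under a set limit, fluorescence ratio 0.5 to 1.5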;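 further: 0% = enzyme with DMSO and 100% = no enzyme wells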
Target sequence (Q9P0U3 419-644 limits assumed): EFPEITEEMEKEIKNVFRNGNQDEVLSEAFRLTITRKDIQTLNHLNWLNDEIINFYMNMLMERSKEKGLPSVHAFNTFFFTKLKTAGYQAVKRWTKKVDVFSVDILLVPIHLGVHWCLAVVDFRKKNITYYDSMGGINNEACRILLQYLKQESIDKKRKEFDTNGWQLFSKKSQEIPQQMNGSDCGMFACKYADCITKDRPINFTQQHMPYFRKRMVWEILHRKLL
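material = recombinant human SENP1 catalytic domain, His6-tagged | quantity = 20 pM enzyme | reagent = 25 nM SUMO1 FRET substrate | compound dosing = 10 µM single point, 0.5% DMSO | timing = 50 min enzyme reaction, room temperature, light-protected | detection = FRET, CFP and YFP emission | control set = no-enzyme low, enzyme-DMSO high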
Rpn11 inh conf = confirmation of human proteasome Rpn11 inhibitors; 29% of 1,900 active; inhibition, % at 20 µM; purified human 26S proteasome, Ub4-pepOG fluorescence polarization; proteasome pretreated with epoxomicin; shares compounds with Rpn11 inh
MMP-2 inh = blocks human MMP-2, flagging nonselective RPN11 hits; 4% of 1,900 active; inhibition, % at 20 µM; recombinant MMP-2, FRET peptide cleavage fluorescence; AID 602330; shares compounds with Rpn11 inh;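 further: human MMP-2 activated beforehand with APMA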
Thrombin FP = blocks bovine thrombin, flagging nonselective RPN11 hits; shares compounds with Rpn11 inh; bovine thrombin cleavage of Ub4-pepOG, fluorescence polarization; inhibition, % at 20 µM; 13% of 1,900 active;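 active means mean inhibition at least 40% at 20 µM, or signal 3 deviations below plate average, so some actives read negative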;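 further: plate controls were thrombin with DMSO for no effect and buffer wells lacking thrombin for full effect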
Starred values were filed as active, the others as inactive; i = inactive; x = not tested or not shown; + = active, no number. In the library only some 1.8% were active in any assay of this set; here they are far more common. Unless noted, no stated cut-off is given here; in the data, active means inhibition above about 40%; inactive means the rest.

SMILES	Rpn11 inh	TPT1 inhibitor	HNF4A DNA FP	UBC9 SUMO inh	CSN inh	SENP1 FRET inh	Rpn11 inh conf	MMP-2 inh	Thrombin FP
O=c1[nH]c2ccc(Cl)cc2c(-c2ccccc2)c1SC(=S)N1CCOCC1	+	-5	-4	-53	1	1	7	1	-14
COc1ccc(CN(C(=O)c2ccco2)c2ccc(Br)cc2)cc1OC	i	-1	0	6	1	1	x	x	x
CC1(C)Cc2c(C#N)c(SCCC#N)nc(N3CCOCC3)c2CS1	+	-1	-5	3	0	-17	3	-19	-2
NC(=O)CC(NC(=O)Cc1ccc(Cl)cc1)c1ccc(NC2CCCC2)c([N+](=O)[O-])c1 (stereo not given)	+	15	16	2	113	4	47*	-10	30
CC1=C(C(=O)Nc2ccc(CC(=O)NCc3ccc(OC(C)C)cc3)cc2)SCCO1	i	0	-6	-7	-3	-1	x	x	x
COc1ccc(OCC(=O)NNC(=O)C(=O)Nc2ccccc2)cc1	i	x	7	x	2	1	x	x	x
CC(=O)N1CCN(c2ccc(NC(=O)c3cc4ccccc4o3)cc2)CC1	i	-3	-2	-2	-2	1	x	x	x
[O-][n+]1cccc2c(Br)cc(Br)c(O)c21	+	1	-3	-1	5	-20	-20	-8	-7
CCCC(C)C(=O)Nc1ccc(Cl)cn1 (stereo not given)	+	-2	2	17	5	-3	-4	-53	-6
CCC1(OC(=O)CN(C)C)C(=O)OCc2c1cc1n(c2=O)Cc2cc3c(N)cccc3nc2-1 (stereo not given)	i	x	-5	x	-6	3	x	x	x
Cc1cc(O)ccc1N/C=C/c1onc(C)c1[N+](=O)[O-]	i	5	-2	16	1	23	x	x	x
COc1ccc(C(C)(C)C)cc1NC(=O)c1ccc[n+]([O-])c1	i	-1	-1	8	0	1	x	x	x
O=S(=O)(Nc1ccon1)c1ccc(Br)s1	+	1	39*	16	2	-43	13	-28	2
COc1ccc2oc(C(=O)Nc3nc(-c4ccccn4)cs3)c(C)c2c1	+	14	6	x	7	-18	52*	13	9
O=C(CSc1nnc(-c2ccccc2)n1C1CCCCC1)N1CCCC1	i	-2	1	2	-1	2	x	x	x
CCC(C)NC(=O)C1c2cc(OC)c(OC)cc2C(=O)N(C)C1c1cccs1 (stereo not given)	+	0	13	5	2	-1	-12	-25	-10
CN1/C(=C\C(=S)NC(=O)c2cccc(Br)c2)C(C)(C)c2ccccc21	+	4	19	13	22	-52	25	22	9
CN(C)C(=O)CCSc1nnc(-c2ccco2)o1	+	0	-4	-3	1	-2	-4	9	5
CC1CN(S(=O)(=O)c2cccc(C(=O)OC/C(O)=C(\C#N)c3nc4ccccc4[nH]3)c2)CC(C)O1 (stereo not given)	+	7	13	3	-3	-45	7	-10	4
O=C(COC(=O)Cc1ccsc1)NCc1ccc(Cl)cc1	i	-1	1	-8	2	1	x	x	x
O=C(CN1CCCCC1)Nc1ccc(N2CCCCCC2)cc1	+	0	72*	-14	-3	2	-5	-35	-5
Cn1cnnc1SCC(=O)Nc1sc2c(c1C(N)=O)CCC2	+	24	-19	36	50*	-6	40	24	12

From PubChem
